Assay results: ChEMBL document CHEMBL3992549, “Combretastatin A4-β-Galactosyl Conjugates for Ovarian Cancer Prodrug Monotherapy” (ACS Med Chem Lett, 2017)
Activity calls are given as the source filed them. No cut-off for these calls is given here.

How the values were obtained:
[1] = Cytotoxicity against human OVK18 cells assessed as reduction in cell viability after 72 hrs by WST8 assay; assay type: functional, cell-based; settings: OVK18, 72 h
OVCAR-3 [2] = assay: Cytotoxicity against human OVCAR3 cells assessed as reduction in cell viability after 72 hrs by WST8 assay; assay type: functional, cell-based; settings: OVCAR-3, 72 h
Homo sapiens [3] = species on record: Homo sapiens; assay: Induction of microtubule disruption in human OVCAR3 cells assessed as nuclear contraction at 10 nM after 24 hrs by Alexa Fluor 647/DAPI staining based fluorescence microscopic method; assay type: cell-based
In short: (§1)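 OVCAR3 cells treated for 24 h, then imaged by confocal fluorescence microscopy. Nuclei were stained directly with DAPI. α-Tubulin was detected with an Alexa Fluor 647-conjugated secondary antibody. Microtubule architecture, cytoskeleton and nuclear morphology (contraction, fragmentation) were scored.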

Homo sapiens [4] = species on record: Homo sapiens; assay: Induction of microtubule disruption in human OVCAR3 cells assessed as change in microtubule architecture at 10 nM after 24 hrs by Alexa Fluor 647/DAPI staining based fluorescence microscopic method; assay type: cell-based; in short: as §1
Homo sapiens [5] = species on record: Homo sapiens; assay: Induction of microtubule disruption in human OVCAR3 cells assessed as cytoskeleton contraction at 10 nM after 24 hrs by Alexa Fluor 647/DAPI staining based fluorescence microscopic method; assay type: cell-based; in short: as §1
Homo sapiens [6] = species on record: Homo sapiens; assay: Induction of microtubule disruption in human OVCAR3 cells assessed as nuclear fragmentation at 10 nM after 24 hrs by Alexa Fluor 647/DAPI staining based fluorescence microscopic method; assay type: cell-based; in short: as §1
Homo sapiens [7] = species on record: Homo sapiens; assay: Induction of microtubule disruption in human OVCAR3 cells assessed as cytoskeleton contraction at 20 to 200 nM after 24 hrs by Alexa Fluor 647/DAPI staining based fluorescence microscopic method; assay type: cell-based; in short: as §1
Sus scrofa = species on record: Sus scrofa; assay: Inhibition of pig brain tubulin polymerization at 5 uM measured every 1 min for 60 mins by HTS assay
OVCAR-3 [8] = assay: Cytotoxicity against human OVCAR3 cells assessed as reduction in cell viability at 200 nM after 48 hrs in presence of beta-galactosidase inhibitor beta-GA by WST8 assay; assay type: functional, cell-based
In short: (§2)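 β-Galactosidase inhibition condition was 1 mM β-GA present during compound treatment.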

Homo sapiens [9] = species on record: Homo sapiens; assay: Induction of microtubule disruption in human OVCAR3 cells assessed as nuclear contraction at 20 to 200 nM after 24 hrs by Alexa Fluor 647/DAPI staining based fluorescence microscopic method; assay type: cell-based; in short: as §1
OVK18 [10] = assay: Cytotoxicity against human OVK18 cells assessed as reduction in cell viability at 200 nM after 48 hrs in presence of beta-galactosidase inhibitor beta-GA by WST8 assay; assay type: functional, cell-based; in short: as §2
Beta-galactosidase = target: T1, Beta-galactosidase (Homo sapiens, UniProt P16278); assay: Prodrug activation in PBS buffer assessed as beta-galactosidase (unknown origin) mediated CA4 formation at 0.2 mM after 1 hr by HPLC analysis; settings: 200 µM
T1 sequence (P16278 whole entry): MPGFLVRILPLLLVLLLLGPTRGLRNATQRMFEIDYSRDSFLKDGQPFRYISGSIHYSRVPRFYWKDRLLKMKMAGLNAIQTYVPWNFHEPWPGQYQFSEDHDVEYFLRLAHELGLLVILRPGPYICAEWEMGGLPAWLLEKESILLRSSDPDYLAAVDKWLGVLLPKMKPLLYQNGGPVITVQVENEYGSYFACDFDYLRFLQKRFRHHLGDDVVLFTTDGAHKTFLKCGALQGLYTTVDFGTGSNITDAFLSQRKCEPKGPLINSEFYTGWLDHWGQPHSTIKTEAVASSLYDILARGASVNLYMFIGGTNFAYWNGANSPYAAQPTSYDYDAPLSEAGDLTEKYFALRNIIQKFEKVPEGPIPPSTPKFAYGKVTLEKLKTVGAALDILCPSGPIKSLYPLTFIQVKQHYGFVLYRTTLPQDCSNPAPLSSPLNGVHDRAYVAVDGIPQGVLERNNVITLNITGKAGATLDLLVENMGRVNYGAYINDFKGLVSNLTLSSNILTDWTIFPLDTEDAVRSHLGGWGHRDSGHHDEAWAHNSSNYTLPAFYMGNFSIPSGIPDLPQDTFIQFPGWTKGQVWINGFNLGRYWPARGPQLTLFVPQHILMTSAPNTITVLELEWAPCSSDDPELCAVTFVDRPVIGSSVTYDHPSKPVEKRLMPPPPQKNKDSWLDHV

Homo sapiens [11] = species on record: Homo sapiens; assay: Induction of microtubule disruption in human OVCAR3 cells assessed as change in microtubule architecture at 20 to 200 nM after 24 hrs by Alexa Fluor 647/DAPI staining based fluorescence microscopic method; assay type: cell-based; in short: as §1
Homo sapiens [12] = species on record: Homo sapiens; assay: Induction of microtubule disruption in human OVCAR3 cells assessed as nuclear fragmentation at 20 to 200 nM after 24 hrs by Alexa Fluor 647/DAPI staining based fluorescence microscopic method; assay type: cell-based; in short: as §1
OVK18 [13] = assay: Cytotoxicity against human OVK18 cells assessed as reduction in cell viability at 10 nM after 48 hrs in presence of beta-galactosidase inhibitor beta-GA by WST8 assay; assay type: functional, cell-based; in short: as §2
OVCAR-3 [14] = assay: Cytotoxicity against human OVCAR3 cells assessed as reduction in cell viability at 10 nM after 48 hrs in presence of beta-galactosidase inhibitor beta-GA by WST8 assay; assay type: functional, cell-based; in short: as §2
Homo sapiens [15] = species on record: Homo sapiens; assay: Induction of microtubule disruption in human OVCAR3 cells assessed as change in microtubule architecture at 1 nM after 24 hrs by Alexa Fluor 647/DAPI staining based fluorescence microscopic method; assay type: cell-based; in short: as §1
Homo sapiens [16] = species on record: Homo sapiens; assay: Induction of microtubule disruption in human OVCAR3 cells assessed as cytoskeleton contraction at 1 nM after 24 hrs by Alexa Fluor 647/DAPI staining based fluorescence microscopic method; assay type: cell-based; in short: as §1

Row | Compound | EC50 [1] [nM] | EC50 (OVCAR-3 [2]) [nM] | Activity (Homo sapiens [3]) | Activity (Homo sapiens [4]) | Activity (Homo sapiens [5]) | Activity (Homo sapiens [6]) | Activity (Homo sapiens [7]) | inhibition (Sus scrofa) | Activity (OVCAR-3 [8]) | Activity (Homo sapiens [9]) | Activity (OVK18 [10]) | Drug metabolism (Beta-galactosidase) | Activity (Homo sapiens [11]) | Activity (Homo sapiens [12]) | Activity (OVK18 [13]) | Activity (OVCAR-3 [14]) | Activity (Homo sapiens [15]) | Activity (Homo sapiens [16])
1 | COc1ccc(/C=C\c2cc(OC)c(OC)c(OC)c2)cc1O [COMBRETASTATIN A4] | 1.99 | 3.45 | Active | Active | Active | Active | – | – | – | – | – | – | – | – | – | – | – | –
2 | COc1ccc(/C=C\c2cc(OC)c(OC)c(OC)c2)cc1O[C@@H]1O[C@H](CO)[C@H](O)[C@H](O)[C@H]1O | 252 | 69.1 | – | – | – | – | Active | inactive | inactive | Active | inactive | Metabolite_Detected | Active | Active | – | – | – | –
3 | COc1ccc(/C=C\c2cc(OC)c(OC)c(OC)c2)cc1OCc1ccc(O[C@@H]2O[C@H](CO)[C@H](O)[C@H](O)[C@H]2O)cc1 | 2.67 | 2.47 | Active | Active | Active | Active | – | inactive | – | – | – | Metabolite_Detected | – | – | inactive | inactive | inactive | Active
